Read-outs that look alike come from different tables or passages of the source.
Legend:
HaCaT keratinocytes = assay: Proliferation of HaCaT keratinocytes; assay type: cell-based, human; conditions: for EC50: read-out: EC50, inhibition of proliferation
SKMEL-188 cells = assay: [3H]-thymidine incorporation; assay type: cell-based, human; conditions: SKMEL-188, 72 h, [3H]-thymidine last 4 h
Outline: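 SKMEL-188 cells were grown in Ham's F-10 with 5% charcoal-treated FBS and synchronized at G0/G1 in serum-free medium. Compounds were added in fresh medium with 5% charcoal-treated FBS for 72 h. [3H]-thymidine (88.0 Ci/mmol) was present at 0.5 μCi/ml final for the last 4 h. Cells were precipitated with 10% TCA and counted by liquid scintillation. Mean ± SD, n=4; one-way ANOVA and t-test.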

VDR-EGFP fusion protein = target: T1, VDR-EGFP fusion protein (Homo sapiens, UniProt P11473); assay: VDR translocation into the nucleus; assay type: cell-based; conditions: SKMEL-188 transduced with pLenti-CMV-VDR-EGFP, 10 nM, 90 min
T1 sequence (P11473 1-427): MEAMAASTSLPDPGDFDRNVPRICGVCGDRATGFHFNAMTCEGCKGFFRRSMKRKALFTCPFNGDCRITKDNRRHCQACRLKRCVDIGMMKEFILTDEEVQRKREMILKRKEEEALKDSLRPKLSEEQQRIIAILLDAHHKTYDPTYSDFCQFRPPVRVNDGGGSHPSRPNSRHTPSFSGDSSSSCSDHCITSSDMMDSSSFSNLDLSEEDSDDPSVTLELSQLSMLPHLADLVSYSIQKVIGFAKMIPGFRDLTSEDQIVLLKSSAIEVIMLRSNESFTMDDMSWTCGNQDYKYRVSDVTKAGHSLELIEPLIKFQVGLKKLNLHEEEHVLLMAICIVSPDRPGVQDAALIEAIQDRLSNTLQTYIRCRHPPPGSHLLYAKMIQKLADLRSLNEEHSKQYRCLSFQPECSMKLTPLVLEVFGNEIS
Outline: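 SKMEL-188 cells were stably transduced with a lentiviral CMV-driven VDR-EGFP fusion construct (10 MOI, 6 μg/ml polybrene). They were exposed to compound for 90 min, fixed in 4% paraformaldehyde, mounted and examined by fluorescence microscopy. In at least 10 fields, cells with fluorescent nuclei were counted and expressed as % of total cells. Student's t-test.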

melanoma SKMEL-188 = assay: Colony forming assay; assay type: cell-based, human; conditions: SKMEL-188, 0.1, 10 and 1000 nM, 6-10 days
Outline: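 SKMEL-188 cells were plated at 500 cells/well in 12-well plates in F10 medium with charcoal-stripped FBS and antibiotic-antimycotic, at 37°C in 5% CO2. They were treated at 0.1, 10 and 1000 nM, with matched ethanol dilution as vehicle control, and grown 6–10 days. Colonies were stained with 0.1% […], then counted and sized from photographs. CFU = colonies/cells plated ×100. Mean ± SEM, n=3 or 4.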

[1] = tested on: AbC1 cell line derived from Bomirski hamster melanoma; assay: [3H]-thymidine incorporation; assay type: cell-based

| Structure (SMILES) | EC50 (HaCaT keratinocytes; Homo sapiens) [nM] | effect on proliferation of HaCaT cells (HaCaT keratinocytes) | inhibition of DNA synthesis (SKMEL-188 cells) | translocation of VDR-GFP fusion protein into the nucleus (VDR-EGFP fusion protein) | EC50 (HaCaT keratinocytes) [nM] | inhibition of colony formation (melanoma SKMEL-188) | inhibition of DNA synthesis [1] |
| --- | --- | --- | --- | --- | --- | --- | --- |
| C=C1/C(=C\C=C2/CCC[C@]3(C)[C@@H]([C@H](C)CCCC(C)(C)O)CC[C@@H]23)C[C@@H](O)C[C@@H]1O [1,25(OH)2D3, reference compound] | 180 |  |  |  |  |  |  |
| C[C@]12CC[C@H]3C(=CC=C4C[C@@H](O)CC[C@@]43C)[C@@H]1CC[C@@H]2C(=O)CO [21(OH)7DHP, 3β, 21-Dihydroxypregna-5,7-dien-20-one] | > 1000 | no effect | inhibited DNA synthesis | induced translocation |  |  |  |
| C=C1CC[C@H](O)C/C1=C/C=C1\CCC[C@]2(C)[C@@H](C(=O)CO)CC[C@@H]12 [21(OH)pD, (5Z,7E)-3β,21-Dihydroxy-9,10-secopregna-5,7,10(19)-trien-20-one] |  |  | inhibited DNA synthesis | efficient translocation | 40 | best inhibition |  |
| C[C@]12CC[C@@H]3C(=CC=C4C[C@@H](O)CC[C@]43C)[C@@H]1CC[C@@H]2C(=O)CO [21(OH)pL, 3β,21-Dihydroxy-9β,10α-pregna-5,7-dien-20-one] | > 1000 | no effect | highest inhibitory potency | significantly lower |  | less potent inhibitory effect | efficiently inhibited DNA synthesis |

Source: publication PMC3005096 (Steroids, 2010)
